Test results reported in PubChem BioAssay.
Records with an inconclusive call do not appear.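 Rule for the calls, unless noted: active = inhibition over a set limit, the all-compound mean plus 3 SD, in both replicate runs; inconclusive = over that limit in just one replicate run; inactive = at or under that limit in both runs.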

What was measured:
[1] = OD615 S. cerevisiae growth inhibition, permissive medium, pilot counter-assay, permissive growth control for S. cerevisiae lifespan shortening project (AID 705;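 active = growth inhibition above 25% in both replicates, a cutoff set 3 SD above the mean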); conditions: OD615, 24 h, at 10 µM, active compounds read high
Outline: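 Test system: Saccharomyces cerevisiae strain carrying genetically modified DeaD replicative-lifespan system; buffer or medium: SC raffinose/galactose permissive medium; dosing: one dose 10 µM, DMSO 0.25% final; times: 24 h exposure, 30 °C; measured by: OD at 615 nm; read-out basis: growth inhibition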

[2] = Restrictive medium S. cerevisiae growth inhibition, OD615, pilot screen of yeast lifespan reduction project, restrictive growth control (AID 706;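 active = growth inhibition above a set limit, 3 SD over mean compound inhibition, in both replicates, cut at about 43% in these data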;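 note: modified DeaD lifespan yeast strain shifted to restrictive glucose medium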); conditions: OD615, 48 h, at 10 µM, active compounds read high
Outline: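 material = engineered S. cerevisiae DeaD strain | buffer or medium = glucose-based CSMM-D restrictive medium | dosing = one concentration, 10 µM final, 0.25% DMSO | schedule = 4 h pre-growth plus 48 h compound exposure, 30 °C | detection = OD615 absorbance reading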

[3] = viability gain of MRP-1-high H69AR cells under doxorubicin, pilot screen, MRP-1 activator project, CellTiter-Glo, duplicate (AID 807;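 active = viability increase at or above a cutoff of the median across tested compounds plus 3 SD, cut at about 8.5% in these data, passing the limit was not always enough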;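 note: compound pretreatment 18-22 h then 72 h combined with doxorubicin; 0% = doxorubicin alone and 100% = vehicle without doxorubicin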); conditions: H69AR viability with doxorubicin, CellTiter-Glo luminescence; at 10 µM; active compounds read high
[4] = growth suppression of beta-catenin knockout HCT116, pilot screen, human colon tumor cells (AID 823;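 active = cell viability at or below a set limit in both duplicate runs, the limit being the all-compound median minus 4 SD, cut at about 23% in these data, passing the limit was not always enough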;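 note: 0% = wells killed by 20 µM Hyamine and 100% = untreated DMSO cell wells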); conditions: CellTiter-Glo, 60 h, at 10 µM, active compounds read low
[5] = growth suppression of PTEN-deleted HCT116, pilot screen, cell-based, HCT116 clonal line, CellTiter-Glo (AID 824;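 active = viability at or below 27.92% in each of two runs, the all-compound median minus 4 SD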;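 note: 0% = 20 µM Hyamine control and 100% = vehicle cell control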); conditions: 60 h, at 10 µM, active compounds read low
[6] = inhibitors of the yeast RAM network, pilot screen, dse1pr::URA3 reporter, 5-FOA selection (AID 869);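 note: 0% = DMSO wells with no growth and 100% = 10 µM 1-NA-PP1 with full growth; RAM network block rescues cells from 5-FOA so hits raise OD615 growth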; conditions: S. cerevisiae dse1pr::URA3 5-FOA growth, OD615, 2 d; at 10 µM; active compounds read high; strain carries analog-sensitive mutant Cbk1 kinase
[7] = RAM signaling pathway blockade in yeast – S. cerevisiae, Pdr1DBD-CYC8 efflux-inhibited sensitized strain, primary screen (AID 1298;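 active = RAM network inhibition above 8.4% in each of two replicates, 3 SD over the compound average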;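 note: 0% = DMSO untreated cells without growth and 100% = 10 µM 1-NA-PP1 full growth; higher means more yeast growth rescued from 5-FOA killing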); conditions: S. cerevisiae cbk1-as DSE1-URA3 strain, 5-FOA growth OD615, 2 d; at 50 µM; active compounds read high

C=C1c2cc(CC)ccc2NC(=O)N1c1ccc(C)cc1
inactive: growth inhibition [1] -6.46% | growth inhibition [2] -2.23% | viability increase [3] 3.36% | viability [4] 97.9% | viability [5] 101% | inhibition [6] 0.37% | RAM network inhibition [7] 0.61%

CNC(=O)CN1C(=O)CSc2nc(C)cc(C)c21
inactive: growth inhibition [1] -8.87% | growth inhibition [2] -6.29% | viability increase [3] 0.88% | viability [4] 99.9% | viability [5] 97.8% | inhibition [6] 1.83% | RAM network inhibition [7] 1.73%

Cc1ccc(-c2nc(CS(=O)CC(=O)NCCCN3CC(C)CC(C)C3)c(C)o2)cc1 (configuration not stated)
inactive: growth inhibition [1] -14.2% | growth inhibition [2] -13.2% | viability increase [3] -4.27% | viability [4] 77.5% | viability [5] 79.1% | inhibition [6] 0.255% | RAM network inhibition [7] 2.65%

Cc1ccc(-n2nnc3c(=O)n(Cc4cccc(C)c4)cnc32)cc1
inactive: growth inhibition [1] -5.14% | growth inhibition [2] -6.1% | viability increase [3] 1.15% | viability [4] 99.9% | viability [5] 93.7% | inhibition [6] 2.65% | RAM network inhibition [7] 1.34%

CCCCCCc1c(O)nc(SCC(=O)O)[nH]c1=O
inactive: growth inhibition [1] 5.63% | growth inhibition [2] 13.4% | viability increase [3] 0.25% | viability [4] 108% | viability [5] 101% | inhibition [6] 2.51% | RAM network inhibition [7] -0.58%

COCCNC(=O)CN1C(=O)COc2ccc(Cl)cc21
inactive: growth inhibition [1] -4.28% | growth inhibition [2] 6.35% | viability increase [3] -1.25% | viability [4] 111% | viability [5] 97.9% | inhibition [6] 1.12% | RAM network inhibition [7] 5.23%

CC(C)N(Cc1nc(-c2ccccc2)no1)C(=O)c1ccc(Cl)cc1
inactive: growth inhibition [1] -9.85% | growth inhibition [2] -12% | viability increase [3] 2.12% | viability [4] 80.7% | viability [5] 76.2% | inhibition [6] 3.25% | RAM network inhibition [7] 6.42%

Cc1cccc(OCc2nc(C#N)c(N3CC(C)CC(C)C3)o2)c1 (configuration not stated)
inactive: growth inhibition [1] 0.505% | growth inhibition [2] -2.89% | viability increase [3] 3.8% | viability [4] 63.5% | viability [5] 65.3% | inhibition [6] 1.85% | RAM network inhibition [7] 5.88%

COc1cccc(-c2nc(C(N)=O)c3[nH]c(=O)n(-c4cccc(Cl)c4)c3n2)c1OC
inactive: growth inhibition [1] -21.4% | growth inhibition [2] -28.5% | viability increase [3] -4.45% | viability [4] 75.5% | viability [5] 72.5% | inhibition [6] 4.14% | RAM network inhibition [7] 3.65%

OCCCc1nc2n(n1)C(c1cccs1)C=C(c1ccccc1)N2 (configuration not stated)
inactive: growth inhibition [1] -17.7% | growth inhibition [2] -5.79% | viability increase [3] -4.73% | viability [4] 83.6% | viability [5] 84.7% | inhibition [6] 3.25% | RAM network inhibition [7] 3.92%

Clc1ccccc1CSc1nnc(-c2cccnc2)n1Cc1ccco1
inactive: growth inhibition [1] 2.38% | growth inhibition [2] 23.5% | viability increase [3] -4.89% | viability [4] 90.4% | viability [5] 91% | inhibition [6] 1.38% | RAM network inhibition [7] 4.7%

FC(F)(F)c1cccc(-c2ccc(-c3csnn3)o2)c1
inactive: growth inhibition [1] -0.85% | growth inhibition [2] 6.13% | viability increase [3] -0.47% | viability [4] 82.2% | viability [5] 83.6% | inhibition [6] 1.4% | RAM network inhibition [7] 9.48%

CC(C)OC(=O)CSc1nnc(-c2ccncc2)n1N
inactive: growth inhibition [1] -8.12% | growth inhibition [2] -10.2% | viability increase [3] -2.11% | viability [4] 97.5% | viability [5] 97.1% | inhibition [6] 1.8% | RAM network inhibition [7] 3.83%

CC1=C(C#N)C(c2cccnc2)C2=C(CC(C)(C)CC2=O)N1 (configuration not stated)
inactive: growth inhibition [1] 1.49% | growth inhibition [2] -0.735% | viability increase [3] -2.91% | viability [4] 94.2% | viability [5] 99.6% | inhibition [6] 1.09% | RAM network inhibition [7] 3.92%

Nc1[nH]nc2nc(N3CCOCC3)nc(-c3ccccc3)c12
inactive: growth inhibition [1] -7.04% | growth inhibition [2] 4.65% | viability increase [3] -4.39% | viability [4] 88.2% | viability [5] 88.3% | inhibition [6] 2.38% | RAM network inhibition [7] 1.55%

COc1ccc(-c2nc(CS(=O)CC(=O)NCCC3=CCCCC3)c(C)o2)cc1 (configuration not stated)
inactive: growth inhibition [1] 0.225% | growth inhibition [2] 9.63% | viability increase [3] -4.36% | viability [4] 77.1% | viability [5] 79.6% | inhibition [6] 0.475% | RAM network inhibition [7] 3.02%

C=CCn1c(CSc2nc3ccccc3s2)nnc1SCC(=O)NCc1ccco1
inactive: growth inhibition [1] 1.06% | growth inhibition [2] 30.4% | viability increase [3] -3.87% | viability [4] 96.6% | viability [5] 90.4% | inhibition [6] 0.105% | RAM network inhibition [7] 2.19%

CCCN1Cc2cccc(C(=O)Nc3ccc4c(c3)OCCO4)c2C1=O
inactive: growth inhibition [1] 0.22% | growth inhibition [2] -5.64% | viability increase [3] 0.47% | viability [4] 106% | viability [5] 97.2% | inhibition [6] 1.35% | RAM network inhibition [7] 2.75%

Cc1ccc2oc(=O)c3cc(C(=O)N4CCN(C(=O)c5ccco5)CC4)sc3c2c1
inactive: growth inhibition [1] -9.32% | growth inhibition [2] -1.79% | viability increase [3] -2.75% | viability [4] 102% | viability [5] 99.5% | inhibition [6] 2.8% | RAM network inhibition [7] 3.77%

COc1cccc(N2C(=O)Nc3ccccc3C2(O)C(=O)NCc2ccc3c(c2)OCO3)c1 (configuration not stated)
inactive: growth inhibition [1] -11.5% | growth inhibition [2] -8.59% | viability increase [3] -0.4% | viability [4] 95.9% | viability [5] 99.7% | inhibition [6] 0.51% | RAM network inhibition [7] 9.22%

O=C1c2ccccc2C(=O)N1CCc1nc2ccccc2c(=O)n1CCCn1ccnc1
inactive: growth inhibition [1] -3.21% | growth inhibition [2] 11% | viability increase [3] -2.41% | viability [4] 95.5% | viability [5] 97% | inhibition [6] 2.01% | RAM network inhibition [7] 2.2%

COc1ccc(C2CC(c3ccc(Cl)cc3Cl)Nc3nc(N)nn32)cc1OC (configuration not stated)
inactive: growth inhibition [1] 0.16% | growth inhibition [2] 22.6% | viability increase [3] 6.01% | viability [4] 88.2% | viability [5] 85.7% | inhibition [6] 0.4% | RAM network inhibition [7] 1.22%

CC(C)CCn1c(SCC(N)=O)nc2c1c(=O)n(C)c(=O)n2C
inactive: growth inhibition [1] -11.8% | growth inhibition [2] -14.9% | viability increase [3] 0.12% | viability [4] 103% | viability [5] 102% | inhibition [6] -0.76% | RAM network inhibition [7] 2%

c1ccc(-c2cnc(-c3cccnc3)o2)cc1
inactive: growth inhibition [1] 0.08% | growth inhibition [2] 7.29% | viability increase [3] -4.72% | viability [4] 95.5% | viability [5] 94.4% | inhibition [6] 2.12% | RAM network inhibition [7] 1.68%

C=C(C)CSc1nnc(-c2cc(OC)c(OC)c(OC)c2)n1N
inactive: growth inhibition [1] 8.03% | growth inhibition [2] 7.75% | viability increase [3] -1.01% | viability [4] 95.2% | viability [5] 97.8% | inhibition [6] 0.94% | RAM network inhibition [7] 4%

CCOc1ccccc1NC(=O)CCS(=O)(=O)c1cccc2nonc12
inactive: growth inhibition [1] -15% | growth inhibition [2] -21.8% | viability increase [3] -4.44% | viability [4] 103% | viability [5] 96.3% | inhibition [6] 1.34% | RAM network inhibition [7] 5.48%

CCOC(=O)C1C(=O)OC2(CCOC(C)(C)C2)C1C(=O)OCC (configuration not stated)
inactive: growth inhibition [1] 1.65% | growth inhibition [2] 7.69% | viability increase [3] -0.15% | viability [4] 105% | viability [5] 100% | inhibition [6] 1.38% | RAM network inhibition [7] 0.98%

O=C(Nc1ccc2c(c1)OCO2)C(c1ccccc1)N1CCCCC1 (configuration not stated)
inactive: growth inhibition [1] -3.12% | growth inhibition [2] 0.37% | viability increase [3] -1.69% | viability [4] 80.6% | viability [5] 93.2% | inhibition [6] 1.16% | RAM network inhibition [7] 2.51%

CN(C)c1nc(N)nc(N(c2ccccc2)c2ccccc2)n1
inactive: growth inhibition [1] -12.3% | growth inhibition [2] -28.1% | viability increase [3] -2.5% | viability [4] 93.6% | viability [5] 90.8% | inhibition [6] -0.635% | RAM network inhibition [7] 2.96%

CCOC(=O)Cc1csc(NC(=O)COc2ccc(N(C)S(=O)(=O)c3cccs3)cc2)n1
inactive: growth inhibition [1] -7.54% | growth inhibition [2] -11.7% | viability increase [3] -1.76% | viability [4] 71% | viability [5] 80.3% | inhibition [6] 0.12% | RAM network inhibition [7] 1.7%

O=C(NC1CCCCCCC1)C1CCC(CNc2c(N3CCCC3)c(=O)c2=O)CC1 (configuration not stated)
inactive: growth inhibition [1] -6.82% | growth inhibition [2] 0.64% | viability increase [3] 0.87% | viability [4] 91.6% | viability [5] 96% | inhibition [6] 0.85% | RAM network inhibition [7] 4.83%

COc1ccc(Br)cc1CNC(=O)C1CCC(=O)N1C(C)C (configuration not stated)
inactive: growth inhibition [1] 6.52% | growth inhibition [2] 4.42% | viability increase [3] -2.9% | viability [4] 91.7% | viability [5] 94.7% | inhibition [6] 1.99% | RAM network inhibition [7] 3.58%

COc1cc(OC)c(C2Oc3nc(SC)nnc3-c3ccccc3N2C(C)=O)cc1OC (configuration not stated)
inactive: growth inhibition [1] 4.06% | growth inhibition [2] -0.66% | viability increase [3] -4.95% | viability [4] 108% | viability [5] 108% | inhibition [6] 3.23% | RAM network inhibition [7] 1.75%

O=C(Nc1ncc(Br)s1)C(Cc1ccccc1)n1cccc1 (configuration not stated)
inactive: growth inhibition [1] -17.7% | growth inhibition [2] -13.6% | viability increase [3] -6.2% | viability [4] 63.7% | viability [5] 58% | inhibition [6] 2.83% | RAM network inhibition [7] -0.21%

O=C(CSc1nnc(-c2ccccc2)o1)Nc1ccccc1F
inactive: growth inhibition [1] -5.54% | growth inhibition [2] -2.1% | viability increase [3] -3.62% | viability [4] 37.7% | viability [5] 38% | inhibition [6] 2.13% | RAM network inhibition [7] 8.53%

O=C(c1ccccn1)N(CC1CCCO1)C1(C(=O)NC2CCCCC2)CCCCC1 (configuration not stated)
inactive: growth inhibition [1] -4.99% | growth inhibition [2] -10.3% | viability increase [3] -0.31% | viability [4] 85.5% | viability [5] 92.3% | inhibition [6] 1.69% | RAM network inhibition [7] -0.32%
